Our source for the Ki and IC50 values is ChEMBL document CHEMBL1132577, “Conformational preferences in a benzodiazepine series of potent nonpeptide fibrinogen receptor antagonists” (J Med Chem, 1999).

A value given as a limit tells only on which side of the number the result lay.

The target in test [1] is Integrin alpha-IIb/beta-3 (Homo sapiens, UniProt P05106+P08514). The experiment in a line: Fibrinogen receptor binding affinity was determined by assaying for inhibition of [3H]1 binding to purified Fibrinogen Receptor isolated from human platelets and reconstituted in liposomes. In short, it runs like this:
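Competition binding of the tritiated ligand [³H]-1 to the fibrinogen receptor glycoprotein complex GPIIb/IIIa, purified from human platelets and reconstituted into liposomes. The read-out is inhibition of radioligand binding.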

The species entered for test [2] is Homo sapiens. The experiment in a line: Inhibition of ADP-induced platelet aggregation in human platelet-rich plasma. The format is functional, organism-based.

Chain of Integrin alpha-IIb/beta-3 (P05106 27-788 limits assumed): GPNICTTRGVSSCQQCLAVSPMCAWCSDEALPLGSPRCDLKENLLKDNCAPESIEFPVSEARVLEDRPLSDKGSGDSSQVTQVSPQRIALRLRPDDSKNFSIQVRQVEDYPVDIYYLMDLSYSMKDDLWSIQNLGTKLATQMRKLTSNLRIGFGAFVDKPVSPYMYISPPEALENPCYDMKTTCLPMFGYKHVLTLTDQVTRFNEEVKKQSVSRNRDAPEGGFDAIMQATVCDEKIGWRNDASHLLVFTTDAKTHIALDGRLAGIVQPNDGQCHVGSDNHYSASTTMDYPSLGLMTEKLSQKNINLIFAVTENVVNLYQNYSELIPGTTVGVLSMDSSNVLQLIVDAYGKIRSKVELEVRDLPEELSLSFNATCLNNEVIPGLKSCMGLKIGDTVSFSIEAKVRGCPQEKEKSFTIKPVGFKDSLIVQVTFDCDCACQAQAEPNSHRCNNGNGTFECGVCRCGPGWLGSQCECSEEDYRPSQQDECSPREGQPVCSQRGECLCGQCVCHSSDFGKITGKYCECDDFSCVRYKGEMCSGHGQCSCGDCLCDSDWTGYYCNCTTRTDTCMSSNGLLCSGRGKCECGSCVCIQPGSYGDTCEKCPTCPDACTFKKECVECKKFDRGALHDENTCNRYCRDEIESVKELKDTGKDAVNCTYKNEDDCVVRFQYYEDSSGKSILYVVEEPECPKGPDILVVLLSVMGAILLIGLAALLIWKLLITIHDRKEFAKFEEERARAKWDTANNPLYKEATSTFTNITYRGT
Chain of Integrin alpha-IIb/beta-3 (P08514 32-887 limits assumed): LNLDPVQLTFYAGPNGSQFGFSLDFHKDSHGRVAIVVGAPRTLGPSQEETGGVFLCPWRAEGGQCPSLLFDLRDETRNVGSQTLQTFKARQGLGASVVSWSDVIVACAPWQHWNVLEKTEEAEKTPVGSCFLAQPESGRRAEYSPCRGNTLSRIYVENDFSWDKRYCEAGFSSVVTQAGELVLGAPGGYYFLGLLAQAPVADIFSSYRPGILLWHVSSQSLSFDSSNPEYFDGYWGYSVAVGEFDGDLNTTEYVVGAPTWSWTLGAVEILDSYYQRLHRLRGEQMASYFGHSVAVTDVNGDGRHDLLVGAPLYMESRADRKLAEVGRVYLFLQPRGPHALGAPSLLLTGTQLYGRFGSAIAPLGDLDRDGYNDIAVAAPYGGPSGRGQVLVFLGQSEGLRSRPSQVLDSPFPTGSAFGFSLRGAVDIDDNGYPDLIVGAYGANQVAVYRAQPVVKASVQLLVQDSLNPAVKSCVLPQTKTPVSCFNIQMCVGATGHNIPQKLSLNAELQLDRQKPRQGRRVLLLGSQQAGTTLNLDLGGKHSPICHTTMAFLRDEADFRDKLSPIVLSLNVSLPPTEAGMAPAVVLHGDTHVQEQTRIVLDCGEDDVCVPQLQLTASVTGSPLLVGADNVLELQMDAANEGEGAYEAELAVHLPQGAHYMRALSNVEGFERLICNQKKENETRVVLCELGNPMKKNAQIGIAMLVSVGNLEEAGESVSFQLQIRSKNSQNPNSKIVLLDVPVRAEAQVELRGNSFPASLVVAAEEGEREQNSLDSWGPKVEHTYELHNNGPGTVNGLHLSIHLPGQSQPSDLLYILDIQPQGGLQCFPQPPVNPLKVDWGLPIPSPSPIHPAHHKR
Chain of Integrin alpha-IIb/beta-3 (P08514 891-1039 limits assumed): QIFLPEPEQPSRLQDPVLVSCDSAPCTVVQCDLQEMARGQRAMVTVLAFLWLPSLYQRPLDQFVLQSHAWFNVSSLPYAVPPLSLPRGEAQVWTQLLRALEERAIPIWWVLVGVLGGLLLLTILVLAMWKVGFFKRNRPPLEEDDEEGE

As usually defined, the Ki is the equilibrium dissociation constant of an inhibitor or competing ligand from its target. Read a low Ki as higher affinity. For orientation: IC50 means the midpoint of a concentration-inhibition curve. In the case of `O=C(O)CC1Nc2cc(C(=O)NCCC3CCNCC3)ccc2CN(CCc2ccccc2)C1=O` (configuration not stated), in test [1], affinity was put at a Ki of 0.0047 µM. Half-maximal inhibition in test [2] (IC50) was put at 0.51 µM.
Consider `O=C(O)CC1Nc2cc(/C=C\CCC3CCNCC3)ccc2CN(CCc2ccccc2)C1=O` (configuration not stated), for which the affinity in test [1] corresponds to a Ki of 0.75 µM. In test [2], 7.4 µM corresponded to half-maximal inhibition (IC50).
In test [1], `N=C(N)c1ccc(NC(=O)c2ccc3c(c2)N[C@@H](CC(=O)O)C(=O)N(CCc2ccccc2)C3)cc1` yielded a Ki of 0.002 µM. In test [2], this compound gave an IC50 of 0.034 µM.
As for `N=C(N)c1ccc(C(=O)Nc2ccc3c(c2)NC(CC(=O)O)CN(CCc2ccccc2)C3=O)cc1` (configuration not stated), in test [2], the IC50 was > 200 µM.
For the compound `CN(C(=O)c1ccc2c(c1)CN(CCC(=O)O)C(=O)CC2)c1ccc(C(=N)N)cc1`, the affinity in test [1], expressed as Ki, was 22.5 µM. In addition, the IC50 in test [2] is > 200 µM.
On the same counts, the results for `N=C(N)c1ccc(NC(=O)c2ccc3c(c2)NC(CC(=O)O)CN(CCc2ccccc2)C3)cc1` (configuration not stated) are 0.54 µM and 3 µM.
Compound `N=C(N)c1ccc(C(=O)Nc2ccc3c(c2)CN(CC(=O)O)C(=O)NC3)cc1` had an IC50 in test [2] of 23 µM.
`N=C(N)c1ccc(NC(=O)c2ccc3c(c2)N[C@H](CC(=O)O)C(=O)N(CCc2ccccc2)C3)cc1` registered a Ki in test [1] of 0.5 µM. The 50% inhibitory concentration (IC50) in test [2] was 2.2 µM.
For `N=C(N)c1ccc(C(=O)Nc2ccc3c(c2)NC(CC(=O)O)C(=O)N(CCc2ccccc2)C3)cc1` (configuration not stated) the same measures were 0.002 µM and 0.13 µM.
`N=C(N)c1ccc(NC(=O)c2cccc(NC(CC(=O)O)C(=O)O)c2)cc1` (configuration not stated): in test [2], inhibition was half-maximal at 4.7 µM (IC50).
For `O=C(O)CC1Nc2cc(/C=C/CCC3CCNCC3)ccc2CN(CCc2ccccc2)C1=O` (configuration not stated), the inhibitory constant (Ki) in test [1] was 0.019 µM. The same compound had an IC50 in test [2] of 0.175 µM.
On the same counts, the results for `N=C(N)c1ccc(C(=O)Nc2ccc3c(c2)CN(CC(=O)O)C(=O)CN3)cc1` are 1.2 µM and 3.1 µM.
`O=C(O)CC1Nc2cc(CCCCC3CCNCC3)ccc2CN(CCc2ccccc2)C1=O` (configuration not stated) showed an inhibitory constant (Ki) in test [1] of 0.08 µM. For the same compound, half-maximal inhibition in test [2] (IC50) was put at 0.93 µM.
On the same counts, the results for `CN(CCC1CCNCC1)C(=O)c1ccc2c(c1)NC(CC(=O)O)C(=O)N(CCc1ccccc1)C2` (configuration not stated) are 0.0019 µM and 0.015 µM.
The compound `N=C(N)c1ccc(C(=O)Nc2ccc3c(c2)CN(CCC(=O)O)C(=O)CN3)cc1` displayed a Ki in test [1] of 0.29 µM. The compound also had a half-inhibitory concentration (IC50) in test [2] of 2.1 µM.
Consider `N=C(N)c1ccc(NC(=O)c2ccc3c(c2)NC(CC(=O)O)CCC3)cc1` (configuration not stated), for which the IC50 in test [2] was determined as 3.9 µM.
For the compound `CN(C(=O)c1ccc2c(c1)CN(CC(=O)O)C(=O)CC2)c1ccc(C(=N)N)cc1`, the Ki in test [1] is > 50 µM. Moreover, the IC50 in test [2] was > 200 µM.
For `N=C(N)c1ccc(NC(=O)c2ccc3c(c2)NC(CC(=O)O)CN(CCc2ccccc2)C3=O)cc1` (configuration not stated) the same measures were 0.8 µM and 8.3 µM.
